High-throughput results: PubChem, SRMLSC
HCT116 bCat-KO – beta-catenin-lacking colon tumor cell growth suppression | viability, % at 10 µM | HCT116 beta-catenin knockout viability, CellTiter-Glo, 60 h; active compounds read low | 140,000 tested, 1.5% active;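 active means viability at or under a set limit, the compound median less 4 SD, cut at about 6% in these data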;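 further: 0% = Hyamine 1622 control at 20 µM and 100% = untreated cell control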
H69AR inhibit – growth inhibitors of human H69AR lung tumor cells; H69AR lung tumor viability, ATP luminescence, 72 h; active compounds read low; viability, % at 10 µM; 85,000 tested, 6% active; AID 598;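 active means viability at or below 40%; inactive means viability above 40%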;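 further: multidrug resistant small cell line overexpressing MRP-1 efflux transporter; 100% = mean luminescence of untreated control wells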
HUVEC prolif 384 – blocks proliferation of human endothelial cells. HUVEC proliferation, CellTiter-Glo luminescence, 72 h; active compounds read low. viability, % at 10 µM (by protocol). 86,000 tested, 1.1% active;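 active means viability at or below 30%; inactive means viability above 30%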;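 further: 100% = median luminescence of DMSO-only cell control wells on each plate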
HCT116 PTEN-null – suppresses growth of cells with PTEN deletion; HCT116 PTEN-null viability, CellTiter-Glo, 60 h; active compounds read low; viability, % at 10 µM; 140,000 tested, 1.2% active;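 active means viability at or below a set limit, 4 SD under the median of all tested compounds, cut at about 3.7% in these data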;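 further: PTEN knockout HCT116 line with beta catenin targeted HCT116 as companion control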
Fibroblast inh – blocks proliferation of human lung fibroblasts | LL 47 human lung fibroblast viability, ATP luminescence; active compounds read low | viability, % at 10 µM | 85,000 tested, 1.1% active;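 active means viability at or below 50% in the single dose screen; inactive means viability above 50%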;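 further: compound exposure lasted 72 h before the ATP readout; 100% = median luminescence of untreated cell-only wells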
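Times – overnight cell rest, 72 h compound treatment at 37 °C · Test system – human lung fibroblast line LL 47, low passage · Amount – 1,150 cells in each well · Controls – cell-only wells, no compound · Doses – 0.1% DMSO in all compound wells · Measured by – CellTiter-Glo luminescence · Buffer or medium – IMEM plus 15% FBS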
The depositor's hits bear a star; x = no result shown. This excerpt belongs to a sample that is enriched for hits.

SMILES | HCT116 bCat-KO | H69AR inhibit | HUVEC prolif 384 | HCT116 PTEN-null | Fibroblast inh
CCOC(=O)c1ccc(Nc2ccc(-c3ccc(OC)c(OC)c3)nn2)cc1 | 76 | 32* | 56 | 73 | 98
O=C(CSc1nnnn1-c1ccc2c(c1)OCO2)NCc1cccs1 | 65 | 66 | 98 | 75 | 103
COc1ccc(C(=O)N2CCC(=O)N(C(CO)Cc3ccccc3)CC2)cc1 (stereo not drawn) | 92 | x | x | 98 | x
COc1ccc(S(=O)(=O)N2CCCN(CC(=O)Nc3ccc4c(c3)OCO4)CC2)cc1 | 85 | 51 | 96 | 89 | 98
CCOc1ccc(N2CCn3c2nc2c3c(=O)n(CCc3ccccc3)c(=O)n2C)cc1 | x | 15* | 100 | x | 108
O=C(N/N=C/c1ccco1)C1COc2ccccc2O1 (stereo not drawn) | 90 | x | x | 96 | x
COc1ccc2c(c1OC)C(=O)N1N=C(c3ccc(Cl)cc3)CC21 (stereo not drawn) | 92 | x | x | 86 | x
O=C(O)C1C2C=CC(C3CC23)C1C(=O)N1CCc2ccccc21 (stereo not drawn) | 94 | 90 | 95 | 85 | 93
Cc1ccc(C(=O)CSc2nnc(-c3cccnc3)n2N)cc1 | 59 | 27* | 78 | 54 | 94
O=C(/C=C/c1cccc([N+](=O)[O-])c1)Nc1ccc(NC(=O)c2cccs2)cc1 | 56 | x | x | 51 | x
O=C(Nc1ccc2oc(-c3ccccc3F)nc2c1)c1ncn[nH]1 | 101 | x | x | 85 | x
CCNC(=S)N/N=C(\C)c1ccc(N2CCOCC2)cc1 | 102 | x | x | 95 | x
O=C(Oc1cccc2cccnc12)c1ccc2c(c1)OCCO2 | 4.8* | 29* | 100 | 2.5* | 3.2*
O=C1CC(N(CCc2ccccc2)C(=S)Nc2ccccc2)C(=O)N1c1ccc(Br)cc1 (stereo not drawn) | 1.9* | x | x | 2.8* | x
COc1ccc(-n2c(=S)[nH]c3cc(C(=O)NCCCN4CCCC4=O)ccc3c2=O)cc1 | 5.2* | 98 | 92 | 13 | 93
O=C(Nc1ccc(-c2noc(CCc3ccccc3)n2)cc1)c1cccnc1 | 78 | 5.5* | 68 | 85 | 87
CN(C)c1ccc(CNc2ccc3c(c2)ncn3C)cc1 | 83 | 5.2* | 91 | 91 | 95
O=C(CNC(=O)c1ccco1)OCc1cccc(Cl)c1 | 94 | 92 | 86 | 102 | 105
CC1=CC(C)(C)Nc2ccc(OC(=O)c3cccnc3)cc21 | 0.7* | 2.6* | 53 | 1.1* | 23*
COc1ccc2c(C)nc(Nc3nc(C)c(C)c(=O)[nH]3)nc2c1 | 1.7* | 31* | 14* | 1.6* | 13*
CC1=C(C)CS(=O)N(S(=O)(=O)c2ccc(Cl)cc2)C1 (stereo not drawn) | 95 | 104 | 59 | 97 | 47*
CC(C)NS(=O)(=O)c1ccc(CCC(=O)Nc2ccc3c(c2)OCO3)cc1 | 90 | 88 | 87 | 95 | 113
CC1CCN(c2c(NCc3ccc(C(=O)N4c5ccccc5CC4C)cc3)c(=O)c2=O)CC1 (stereo not drawn) | 77 | 34* | 86 | 86 | 92
Oc1ccccc1-c1nc2cnccn2c1Nc1ccc2c(c1)OCCO2 | 4.3* | 80 | 94 | 3.3* | 93
COc1ccccc1C1c2c(oc3ccc(Cl)cc3c2=O)C(=O)N1c1cc(C)on1 (stereo not drawn) | x | 40* | 42 | x | 36*
SMILES | HCT116 bCat-KO | H69AR inhibit | HUVEC prolif 384 | HCT116 PTEN-null | Fibroblast inh
O=S(=O)(c1ccc(N2CCCC2c2nc3ccccc3s2)nc1)N1CCOCC1 (stereo not drawn) | 90 | 23* | 97 | 88 | 88
CCN1CCN(c2cc(C)c3cc(NC(=O)c4cncc(Br)c4)ccc3n2)CC1 | 1.0* | 42 | 23* | 1.2* | 53
Cc1ccc(Nc2cc(C)nc(-c3ccccc3O)n2)cc1 | 66 | 43 | 70 | 57 | 88
CC(C)N(C(=O)COc1ccc(Br)cc1Cl)C(C)C | 70 | 99 | 100 | 72 | 113
CCN(CC)c1cc(C)c2cc(NC(=O)c3ccc(Br)o3)ccc2n1 | 12 | 58 | 28* | 9 | 90
O=C(CSc1ccc2ccccc2c1)Nc1nc2ccccc2[nH]1 | 94 | x | x | 101 | x
N#Cc1c(NC(=O)CSc2nc(N)cc(=O)[nH]2)sc2c1CCCCCC2 | 60 | 79 | 95 | 77 | 88
CCC(C)n1c(C)nc2c(c1=O)c1nc3ccccc3nc1n2CCC1=CCCCC1 (stereo not drawn) | 37 | 3.6* | 99 | 43 | 98
CCn1c(-c2ccc(F)cc2)cnc1SCC(=O)N1CCCCC1C (stereo not drawn) | 87 | x | x | 92 | x
COc1ccc(-n2cccc2C=O)cc1 | 96 | x | x | 99 | x
Cc1ccc(Nc2ccc(S(=O)(=O)N3CCOCC3)cc2[N+](=O)[O-])c(C)c1 | 90 | x | x | 83 | x
CCOC(=O)c1sc(NC(=O)CSc2n[nH]c(-c3ccncc3)n2)c(C#N)c1C | 98 | 19* | 47 | 107 | 98
O=C(Nc1ccc(Br)cc1)c1cccc(N2C(=O)C3C4CCC(C4)C3C2=O)c1 (stereo not drawn) | 82 | x | x | 83 | x
Cc1cccc(NC(=O)C2CCCN(S(=O)(=O)c3c(C)nn(C)c3C)C2)n1 (stereo not drawn) | 78 | 38* | 96 | 82 | 85
Cc1nn(Cc2ccc(Cl)cc2Cl)c(Cl)c1/C=N/NC(=O)CNc1cccc(C(F)(F)F)c1 | 1.8* | x | x | 2.3* | x
CCOC(=O)CSc1nnc(CNC(=O)c2cccs2)n1CCc1ccccc1 | 101 | 92 | 87 | 94 | 102
CC(=O)Nc1ccc(S(=O)(=O)NC2=C(N3CCN(c4ccc(F)cc4)CC3)C(=O)c3ccccc3C2=O)cc1 | 2.0* | 65 | 4.8* | 2.1* | 72
Cc1ccc(Nc2nc(N)nc(CN3CCN(c4ccccc4F)CC3)n2)cc1 | 79 | 90 | 75 | 76 | 95
O=C(Nc1ccccc1)c1ccc(OC(=O)c2cc3ccccc3o2)cc1 | 89 | 89 | 75 | 95 | 93
CC(C)(CNC(=S)NCCc1ccccc1)CNC(=S)NCCc1ccccc1 | 24 | x | x | 21 | x
CCN(CC)S(=O)(=O)c1ccc(OC)c(NC(=O)CSc2cc(Cl)ccc2Cl)c1 | 85 | x | x | 88 | x
O=C(O)C1C2CCC(O2)C1C(=O)Nc1ccc(O)cc1 (stereo not drawn) | 92 | x | x | 93 | x
O=C1c2cccc3cccc(c23)C(=O)N1c1nccs1 | 93 | 97 | 108 | 113 | 107
O=C(N/N=C/c1ccc([N+](=O)[O-])s1)c1ccncc1 | 2.5* | x | x | 2.5* | x
COc1ccc(C2=Nn3c(nnc3-c3ccncc3)SC2)cc1OC | 37 | x | x | 25 | x
SMILES | HCT116 bCat-KO | H69AR inhibit | HUVEC prolif 384 | HCT116 PTEN-null | Fibroblast inh
N#CC1=C(N)C(C#N)(C#N)C(c2cccnc2)C2CN(C(=O)OCc3ccccc3)CC=C12 (stereo not drawn) | 61 | 11* | 53 | 69 | 72
O=C(c1c(F)c(F)c(F)c(F)c1F)N(Cc1ccccc1)Cc1ccccc1 | 80 | 36* | 88 | 80 | 92
COc1ccc(C)cc1NS(=O)(=O)c1ccc(Br)s1 | 86 | 22* | 61 | 70 | 88
COc1ccc(C(c2nnnn2CC2CCCO2)N2CCN(c3ccccc3)CC2)cc1 (stereo not drawn) | 99 | x | x | 100 | x
Cc1cccc(-n2c(SCc3ccc(C#N)cc3)nnc2-c2c[nH]c3ccccc23)c1 | 76 | x | x | 80 | x
C=CCn1c(SCC(=O)c2[nH]c(C)c(C(=O)OC)c2C)nc2scc(-c3ccc(OC)c(OC)c3)c2c1=O | 4.1* | x | x | 2.5* | x
Cc1cc(N(C(=O)c2ccco2)C(C(=O)NC2CCCCC2)c2ccccc2)ccc1-n1cnnn1 (stereo not drawn) | 73 | 39* | 99 | 84 | 88
